# Marks after values point to notes of the source that are not given here. No end group written: not given here.
# Columns and labels:
# [1] = 298 K; average of HN CSD values at T(L3), K(S+1) and G(L4) ΔδHα/α', K1R-HP7 as fully-folded state; cited from earlier work
# CD thermal denaturation = format: physicochemical; conditions: for β-Strap %-fold χF at 291K: local β-strap folding at 291 K (18 °C) from best-fitted melting curves of [θ(T)]228, phosphate buffer 15 mM, pH 6.5; for T·ΔΔSF°: entropic difference between pairs as printed: 2b/2a, 3d/3e; for χF / % fold (NMR and CD collectively): 291 K, NMR and CD data together; for ΔGF*: free energy at temperature T* of maximal stability, from thermostability curves; for % folded below 50 °C: plateau of thermal stability from 0 to ~50 °C, dynamic equilibrium of stable conformational states; for ΔCpF°: heat capacity of folding
# [2] = Kinetic solubility in phosphate buffer; format: physicochemical; conditions: phosphate buffer (PB, 50 mM), pH 7.4
# [3] = Loop %-folding by 1H NMR from glycine Hα/α' splitting; format: physicochemical; conditions: 291 K; ΔδHα/α'G(L4) model with 0.33 ppm as fully-folded state (model of ref 27)
# Summary of the method: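 Peptide samples at 3–10 mM for 1H NMR, TOCSY (80 ms mixing), NOESY (200 ms mixing) and 1H–13C HSQC. Samples for 1H–15N HSQC and HMBC were at 10–20 mM, with some constructs at 10–70 mM. Chemical shift deviations are experimental δH minus calculated random-coil δH. Random-coil values were checked against random-coil reference peptides (Δ|CSD| ≤ 0.20 ppm).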
Substance,β-Strap %-fold χF at 291K (CD thermal denaturation) [%],solubility [2] [mM],Loop %-fold χF (value in parentheses) [3] [%],other results
Ac-NPATGK-NH2 [Loop],,,,Loop %-fold χF [1]: 6 ± 7%^d
Ac-W-NPATGK-W-NH2 [Tr-HP7],,,,Loop %-fold χF [1]: 49 ± 1%^d
Ac-WDDATKTWTG-NH2 [1b],54 ± 7,35.3,,
Ac-WNPATGKWTG-NH2 [1a],28 ± 1,2.9,70,
Ac-WTFNPATGKFKWTG-NH2 [1c],63 ± 4,22.3,151,
Ac-WVWGPGTGKWVW-NH2 [2b],56 ± 1,0.8,9,T·ΔΔSF° (CD thermal denaturation): 3.25 kcal/mol
Ac-WVWNPATGKWVW-NH2 [2a],99 ± 1,1.2,154,"χF / % fold (NMR and CD collectively) (CD thermal denaturation): > 90%; ΔGF° (CD thermal denaturation; folding free energy at 298 K, two-state model from CD melts): -2.36 kcal/mol; ΔGF* (CD thermal denaturation): -2.50 kcal/mol; % folded below 50 °C (CD thermal denaturation): > 80%"
KTW-NPATGK-WTE [HP7],,,,Loop %-fold χF [1]: 89 ± 1%^d
RWHWNPATGKWVWE [3b],95 ± 2,56.3,167,ΔGF* (CD thermal denaturation): -1.84 kcal/mol; ΔCpF° (CD thermal denaturation; two-state model from CD melts): −158 ± 3 cal·mol^−1·deg^−1; % folded below 50 °C (CD thermal denaturation): > 80%
RWNPATGKWE [3c],84 ± 11,39.5,139,ΔCpF° (CD thermal denaturation; two-state model from CD melts): −106 cal·mol^−1·deg^−1
RWVWGGGGKKGGGGWVWE [3d],88 ± 1,5.8,,T·ΔΔSF° (CD thermal denaturation): -3.53 kcal/mol
RWVWNPATGKWVWE [3a],89 ± 14,27.1,154,χF / % fold (NMR and CD collectively) (CD thermal denaturation): 89–93%; ΔCpF° (CD thermal denaturation; two-state model from CD melts): −53 cal·mol^−1·deg^−1; % folded below 50 °C (CD thermal denaturation): > 80%
RWVWRDYRFDMGFDWVWE [3e],55 ± 1,0.6,,
RWVWRDYRGDMGFDWVWE [3f],82 ± 1,8.2,,ΔGF* (CD thermal denaturation): -3.18 kcal/mol
